Assays:
[1] = biological target: T1, Neuropeptide Y receptor type 1 (Homo sapiens, UniProt P25929); assay: In vitro binding affinity towards human neuropeptide Y receptor type 1, determined by measuring its ability to displace [125]peptide YY
T1 sequence (P25929 whole entry): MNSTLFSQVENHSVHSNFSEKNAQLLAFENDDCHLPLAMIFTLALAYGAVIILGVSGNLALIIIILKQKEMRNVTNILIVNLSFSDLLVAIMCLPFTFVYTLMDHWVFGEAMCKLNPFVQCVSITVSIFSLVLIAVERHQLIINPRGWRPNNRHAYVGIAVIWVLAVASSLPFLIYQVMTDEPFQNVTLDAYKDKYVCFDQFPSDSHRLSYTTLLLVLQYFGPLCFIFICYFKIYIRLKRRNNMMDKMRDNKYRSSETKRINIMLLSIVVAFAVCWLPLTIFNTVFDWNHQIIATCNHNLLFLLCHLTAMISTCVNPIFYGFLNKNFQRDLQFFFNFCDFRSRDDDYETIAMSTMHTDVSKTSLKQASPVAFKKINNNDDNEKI

SK-N-MC = assay: In vitro functional activity determined by its ability to antagonize 1 nM NPYs inhibition of forskolin -stimulated cyclic AMP accumulation in SK-N-MC cells; type: cell-based, Homo sapiens
Summary of the method: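 SK-N-MC cells were stimulated with forskolin. NPY (1 nM) and antagonist were added at the same time and incubated for only 15 min, to avoid receptor desensitization. Read-out was reversal of the NPY-induced inhibition of cAMP accumulation.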

Row | Ki [1] [nM] | SMILES | Ki (SK-N-MC) [nM]
1 | 1290 | Cc1ccc2c(c1)nc(COc1ccc(Cl)cc1)n2CCCC1CCCNC1.Cc1ccc2nc(COc3ccc(Cl)cc3)n(CCCC3CCCNC3)c2c1 (configuration not stated) | 
2 | 7020 | Clc1ccc(OCc2nc3ccccc3n2CCCN2CCCCC2)cc1 | 
3 | 152 | Clc1ccc(OCc2nc3c(OCCCC4CCNCC4)cccc3n2CCCC2CCCNC2)cc1 (configuration not stated) | 119
4 | 27 | Clc1ccc(OCc2nc3c(OCCC[C@H]4CCCNC4)cccc3n2CCC[C@@H]2CCCNC2)cc1 | 137
5 | 30 | Clc1ccc(OCc2nc3c(OCCCC4CCCNC4)cccc3n2CCCC2CCCNC2)cc1 (configuration not stated) | 77
6 | 97 | Cc1cccc2c1nc(COc1ccc(Cl)cc1)n2CCCC1CCCNC1 (configuration not stated) | 
7 | 400 | Cc1cccc2nc(COc3ccc(Cl)cc3)n(CCCC3CCCNC3)c12 (configuration not stated) | 
8 | 3230 | Clc1ccc(OCc2nc3ccccc3n2CCCC2CCCCN2)cc1 (configuration not stated) | 
9 | 6 | Clc1ccc(OCc2nc3c(OCCC[C@@H]4CCCNC4)cccc3n2CCC[C@@H]2CCCNC2)cc1 | 87
10 | 7860 | Clc1ccc(OCc2nc3ccccc3n2CCC2CCCCN2)cc1 (configuration not stated) | 
11 | 5300 | Oc1cccc2c1nc(COc1ccc(Cl)cc1)n2CCCC1CCCNC1 (configuration not stated) | 
12 |  | N=C(N)NCCCC(NC(=O)C(c1ccccc1)c1ccccc1)C(=O)NCc1ccc(O)cc1 (configuration not stated) | 11
13 | 1.7 | Clc1ccc(OCc2nc3c(OCCCN4CCCCC4)cccc3n2CCCC2CCCNC2)cc1 (configuration not stated) | 2.7
14 | 1210 | Clc1ccc(OCc2nc3ccccc3n2CCCCC2CCCNC2)cc1 (configuration not stated) | 
15 | 940 | Clc1ccc(OCc2nc3ccccc3n2CCC2CCNCC2)cc1 | 
16 | 980 | Clc1ccc(OCc2nc3ccccc3n2CCCC2CCNCC2)cc1 | 
17 | 17 | Clc1ccc(OCc2nc3c(OCCC[C@@H]4CCCNC4)cccc3n2CCC[C@H]2CCCNC2)cc1 | 65
18 | 7 | Clc1ccc(OCc2nc3c(OCCC4CCNCC4)cccc3n2CCCC2CCCNC2)cc1 (configuration not stated) | 15
19 | 700 | Clc1ccc(OCc2nc3ccccc3n2CCCC2CCCNC2)cc1 (configuration not stated) | 
20 | 41 | Clc1ccc(OCc2nc3c(OCCC[C@H]4CCCNC4)cccc3n2CCC[C@H]2CCCNC2)cc1 | 153
21 | 29 | Clc1ccc(OCc2nc3c(OCCC4CCCCN4)cccc3n2CCCC2CCCNC2)cc1 (configuration not stated) | 
22 | 1280 | Clc1ccc(OCc2nc3ccccc3n2CCC2CCCNC2)cc1 (configuration not stated) | 
23 | > 100000 | Clc1ccc(OCc2nc3ccccc3n2CCN2CCCCC2)cc1 | 
24 | 18 | Clc1ccc(OCc2nc3c(OCCC4CCCNC4)cccc3n2CCCC2CCCNC2)cc1 (configuration not stated) | 91
25 | 16 | Clc1ccc(OCc2nc3c(OCCCC4CCCCN4)cccc3n2CCCC2CCCNC2)cc1 (configuration not stated) | 53
26 | 43 | Clc1ccc(OCc2nc3c(OCCN4CCCCC4)cccc3n2CCCC2CCCNC2)cc1 (configuration not stated) | 240

— ChEMBL document CHEMBL1131030, “Synthesis and evaluation of a series of novel 2-[(4-chlorophenoxy)methyl]benzimidazoles as selective neuropeptide Y Y1 receptor antagonists” (J Med Chem, 1998)
